The list is not random: actives were taken first. Their share in the collection is about 11%.
SF-1 act: activates the human nuclear receptor SF-1; Q13285; activation, % at 10 µM; CHO-K1 Gal4-SF-1 LBD luciferase reporter; % increase over DMSO SF-1-specific signal; actives 1.9% (n = 65,000);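 active = activation above the mean activation of all tested compounds plus 3 SD, cut at about 50% in these data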
Target sequence (Q13285 whole entry, looked up, the tested form may be a part): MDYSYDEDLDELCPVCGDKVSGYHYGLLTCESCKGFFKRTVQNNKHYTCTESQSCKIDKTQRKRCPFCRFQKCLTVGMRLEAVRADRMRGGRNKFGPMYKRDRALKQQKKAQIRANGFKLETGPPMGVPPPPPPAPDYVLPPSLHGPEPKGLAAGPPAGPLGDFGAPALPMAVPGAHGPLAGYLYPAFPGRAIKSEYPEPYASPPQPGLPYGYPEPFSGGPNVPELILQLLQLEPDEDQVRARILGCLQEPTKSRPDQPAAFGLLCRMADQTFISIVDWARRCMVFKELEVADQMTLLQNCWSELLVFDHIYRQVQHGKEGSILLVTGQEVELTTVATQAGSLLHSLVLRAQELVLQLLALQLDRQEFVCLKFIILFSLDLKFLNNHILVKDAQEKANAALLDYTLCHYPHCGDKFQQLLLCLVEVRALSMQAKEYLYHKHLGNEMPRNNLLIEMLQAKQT
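Test system: CHO-K1 cells co-transfected with Gal4 DBD–human SF-1 LBD, 5xGal4 luciferase reporter. Quantity: 4,000 cells per well. Compound: 10 µM only. Incubation: compound added 1 h post-seeding, 20 h exposure at 37 °C, 5% CO2. Detection: SteadyLite luciferase luminescence. Replication: one test per compound.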
D1 mod: allosterically modulates the human D1 dopamine receptor; B-score at 10 µM; HEK293 D1, CRE-luciferase, dopamine EC30 potentiation; actives deviate in either direction; actives 5.9% (n = 58,000);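 active = luminescence count or its row- and column-corrected plate score outside the 99.7% band of the plate's sample wells, on either side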
Htt clearance: compounds clearing mutant huntingtin protein. HeLa Exon1htt(103Q)mCFP, aggregate imaging; zero = plate's median compound well. inhibition, % at 1.5 µM. AID 853. actives 0.42% (n = 47,000);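 active = inhibition of aggregate fluorescence above about 70%, also judged a hit by eye on the cell image, limit read from the data, passing the limit was not always enough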;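 note: cells exposed to compound for three days before fixation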
M1 antagonist: antagonists of rat M1 muscarinic receptor | B-score at 10 µM | P08482 | CHO-M1 cells, Fluo-4 calcium, ACh EC80 antagonist mode; hits give low values | actives 3.4% (n = 64,000);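 active = calcium fluorescence response, raw or row-and-column corrected B-score, differing from the plate sample mean either way at a set confidence level, mostly lower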
RORA act: RORA (human) activation. P35398. CHO-K1 Gal4-RORA LBD luciferase reporter, luminescence; percent increase over mock-subtracted basal signal. activation, % at 10 µM. actives 1.5% (n = 65,000). AID 560;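 active = activation above the mean of all tested compounds plus 3 SD, cut at about 49% in these data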
M1 agonist: M1 muscarinic receptor agonism | CHO-M1 cells, Fluo-4 calcium fluorescence, agonist mode; hits give high values | B-score at 10 µM | actives 3% (n = 64,000) | AID 626;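 active = fluorescence rise, raw or as B-score row- and column-corrected plate score, outside the 99.7% band of its plate's samples, either direction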
D1 PAM confirm: D1 receptor (human) allosteric modulation, confirmed | actives 88% (n = 2,200) | luminescence at 10 µM | shares compounds with D1 mod | AID 642 | HEK293 D1 CRE-luciferase, dopamine EC30 potentiation; hits give high values;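 active = luminescence in either of two replicates above the same-plate mean plus 3 SD of the low-dose dopamine control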
D1 no dopamine: D1 (human) signaling in absence of dopamine; shares compounds with D1 mod; HEK293 D1 CRE-luciferase, luminescence, no dopamine; hits give high values; luminescence at 10 µM; actives 0.8% (n = 1,900); in the data active = luminescence above about 3900
Isoprot counter: alters isoproterenol CRE-luciferase response in HEK293 cells; HEK293 D1 CRE-luciferase, isoproterenol EC30 counter-screen; calls only at 10 µM; shares compounds with D1 mod; actives 63% (n = 2,200);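 active = luminescence in either replicate above plate mean of wells with a partly effective reference agonist dose plus 3 SD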;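 note: isoproterenol raises cAMP through native beta-adrenoceptor Gs so signal bypasses D1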
Each line names hits and unclear results; the compound was inactive in the other large screens (follow-up assays come after a bar, where shown).

CCOc1ccccc1C1NC(=O)NC(C)=C1C(=O)OC1CCCCC1 (stereo unspecified)	D1 mod 4.2 | D1 PAM confirm 5388 | D1 no dopamine inactive | Isoprot counter inactive
COc1ccc(CN(C(=O)CSc2nnc(-c3ccccc3F)o2)c2ccc(F)cc2)cc1	none (no result: Htt clearance)
CCOC(=O)C1CCN(c2nc3cc(OC)ccc3cc2C#N)CC1	none
CCOC(=O)C(CCC#N)(CCC#N)C(=O)OCC	none (no result: Htt clearance)
COC(=O)c1c(NC(=O)Cc2cccs2)sc2c1CCC(C)C2 (stereo unspecified)	D1 mod 4.9 (no result: Htt clearance) | D1 PAM confirm 8816 | D1 no dopamine inactive | Isoprot counter inactive
CCOC(=O)c1c(NC(=O)c2ccco2)sc2c1CCCC2	none (no result: Htt clearance, M1 antagonist, M1 agonist)
CCN(CC)C(=O)c1sc(NC(=O)Cc2cccs2)c(C#N)c1C	D1 mod 6.9 | D1 PAM confirm 11496 | D1 no dopamine inactive | Isoprot counter inactive
Cc1csc2nc(CNS(=O)(=O)c3ccc4c(c3)OCCO4)cn12	none (no result: Htt clearance)
Cc1nc(-c2ccccc2O)n(-c2ccccc2)n1	none (no result: SF-1 act, D1 mod, M1 antagonist, RORA act, M1 agonist)
Fc1ccccc1CSc1nnnn1-c1ccc2c(c1)OCO2	D1 mod 5.1 | D1 PAM confirm 11056 | D1 no dopamine inactive | Isoprot counter inactive
O=C(Nc1ccc2c(c1)OCO2)N1CCN(c2ccccc2Cl)CC1	none (no result: SF-1 act, D1 mod, M1 antagonist, RORA act, M1 agonist)
CCCC1(C(=O)OCC)NC(c2ccc(N(C)C)cc2)C2C(=O)N(c3ccc(OCC)cc3)C(=O)C21 (stereo unspecified)	D1 mod 2.92 | D1 PAM confirm inactive | D1 no dopamine inactive | Isoprot counter inactive
COC(=O)CN1CCN(C(c2ccccc2)c2ccccc2)CC1	none
Cc1cc(C(F)F)n2nc(C(=O)Nc3cccnc3Cl)nc2n1	none (no result: SF-1 act, D1 mod, M1 antagonist, RORA act, M1 agonist)
c1coc(-c2nn3c(-c4ccco4)nnc3s2)c1	D1 mod 2.8 (no result: Htt clearance) | D1 PAM confirm 12468 | D1 no dopamine inactive | Isoprot counter active
Cc1ccc(S(=O)(=O)N2CCN(c3ncnc4c3cnn4-c3ccccc3)CC2)cc1	none
C=CCSc1nc2c(c(=O)[nH]c(=O)n2C)n1C/C=C(/C)Cl	D1 mod 19 (no result: Htt clearance) | D1 PAM confirm 20956 | Isoprot counter active
CN(C)C(CNC(=O)c1cccnc1Sc1ccccc1)c1ccco1 (stereo unspecified)	D1 mod 6.6 (no result: Htt clearance) | D1 PAM confirm 8824 | Isoprot counter active
COc1cc(OC)c(-c2nn3c(C4CCCCC4)nnc3s2)cc1OC	D1 mod 5.17 | D1 PAM confirm 10724 | D1 no dopamine inactive | Isoprot counter active
O=C(CSc1nnc(-c2ccccc2Br)o1)N1CCc2ccccc2C1	D1 mod 9.9 (no result: Htt clearance) | D1 PAM confirm 18392 | D1 no dopamine inactive | Isoprot counter active
CCOC(=O)Cc1csc(NC(=O)CSc2nnc(-c3ccc(C)cc3)o2)n1	none (no result: Htt clearance)
Cc1cc(NC(=O)c2sccc2C)n(-c2cccc(Cl)c2)n1	D1 mod 4.87 | D1 PAM confirm 12892 | D1 no dopamine inactive | Isoprot counter active
CCn1c(=O)n(-c2ccc(Cl)cc2)c(=O)c2c3c(sc21)COC(C)(C)C3	none (no result: SF-1 act, D1 mod, M1 antagonist, RORA act, M1 agonist)
O=c1c(/C=N/O)c(Nc2ccccc2)nc2ccccn12	D1 mod 4.2 | D1 PAM confirm 9580 | D1 no dopamine inactive | Isoprot counter active
COc1cc(Br)cc(-c2nc3c(c(=O)[nH]c(=O)n3Cc3ccccc3)n2C)c1O	D1 mod 8.2 (no result: Htt clearance) | D1 PAM confirm 26460 | D1 no dopamine inactive | Isoprot counter active
O=C(C1CC1)N1CCN=C1SCc1cccc(C(F)(F)F)c1	none
CCC(C(=O)Nc1cc(C)nn1-c1nc(C)cc(C)n1)c1ccccc1 (stereo unspecified)	D1 mod 9.9 (no result: Htt clearance) | D1 PAM confirm 12296 | Isoprot counter active
CCOC(=O)Cn1c(=O)c2c(nc3n2CCCCN3c2ccc(C)cc2)n(C)c1=O	none
CC1CCCCN1c1nc(-c2ccncc2)nc2ccccc12 (stereo unspecified)	D1 mod 13 | D1 PAM confirm 8444 | D1 no dopamine inactive | Isoprot counter active
CCCC1(C(=O)OCC)NC(c2ccc(N(C)C)cc2)C2C(=O)N(c3ccccc3)C(=O)C21 (stereo unspecified)	none (no result: Htt clearance)
